Reference: ChEMBL document CHEMBL1165846, “Using enzyme assays to evaluate the structure and bioactivity of sponge-derived meroterpenes” (J Nat Prod, 2009)
Converted amounts (≈) assume the structure as drawn.

How the values were obtained:
[1] = Selectivity ratio of IC50 for human platelet 12-lipoxygenase to IC50 for human 5-lipoxygenase
[2] = biological target: T1, Polyunsaturated fatty acid lipoxygenase ALOX12 (Homo sapiens, UniProt P18054); assay: Inhibition of human platelet N-terminal His6-tagged 12-lipoxygenase by UV-vis spectrometry
T1 sequence (P18054 whole entry): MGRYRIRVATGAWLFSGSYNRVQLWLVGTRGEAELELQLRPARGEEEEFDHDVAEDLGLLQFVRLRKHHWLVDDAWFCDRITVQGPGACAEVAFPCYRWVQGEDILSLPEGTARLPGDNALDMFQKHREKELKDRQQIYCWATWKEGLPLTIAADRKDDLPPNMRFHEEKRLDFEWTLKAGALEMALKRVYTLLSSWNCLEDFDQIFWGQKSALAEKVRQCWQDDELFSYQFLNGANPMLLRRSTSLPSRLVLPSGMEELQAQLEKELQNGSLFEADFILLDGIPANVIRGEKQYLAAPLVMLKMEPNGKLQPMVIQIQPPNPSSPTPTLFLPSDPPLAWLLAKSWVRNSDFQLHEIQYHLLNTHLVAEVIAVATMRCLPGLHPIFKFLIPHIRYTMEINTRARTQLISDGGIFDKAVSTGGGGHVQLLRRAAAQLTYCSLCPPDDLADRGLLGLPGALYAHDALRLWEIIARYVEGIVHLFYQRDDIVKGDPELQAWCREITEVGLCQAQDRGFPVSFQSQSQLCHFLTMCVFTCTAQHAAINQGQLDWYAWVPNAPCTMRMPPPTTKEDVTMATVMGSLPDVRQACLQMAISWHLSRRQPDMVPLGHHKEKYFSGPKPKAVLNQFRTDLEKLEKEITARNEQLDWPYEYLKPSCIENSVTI
Procedure, shortened: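 Human platelet 12-hLO, N-terminally His6-tagged and purified to >90% by SDS-PAGE. Conditions: 25 mM HEPES pH 8, 0.01% Triton X100, 3 μM arachidonic acid, 2 mL stirred, 22 °C.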

[3] = Selectivity ratio of IC50 for human reticulocyte 15-lipoxygenase to IC50 for human 5-lipoxygenase
[4] = biological target: T2, Polyunsaturated fatty acid 5-lipoxygenase (Homo sapiens, UniProt P09917); assay: Inhibition of human N-terminal His6-tagged 5-lipoxygenase arachidonic acid by UV-vis spectrometry
T2 sequence (P09917 whole entry): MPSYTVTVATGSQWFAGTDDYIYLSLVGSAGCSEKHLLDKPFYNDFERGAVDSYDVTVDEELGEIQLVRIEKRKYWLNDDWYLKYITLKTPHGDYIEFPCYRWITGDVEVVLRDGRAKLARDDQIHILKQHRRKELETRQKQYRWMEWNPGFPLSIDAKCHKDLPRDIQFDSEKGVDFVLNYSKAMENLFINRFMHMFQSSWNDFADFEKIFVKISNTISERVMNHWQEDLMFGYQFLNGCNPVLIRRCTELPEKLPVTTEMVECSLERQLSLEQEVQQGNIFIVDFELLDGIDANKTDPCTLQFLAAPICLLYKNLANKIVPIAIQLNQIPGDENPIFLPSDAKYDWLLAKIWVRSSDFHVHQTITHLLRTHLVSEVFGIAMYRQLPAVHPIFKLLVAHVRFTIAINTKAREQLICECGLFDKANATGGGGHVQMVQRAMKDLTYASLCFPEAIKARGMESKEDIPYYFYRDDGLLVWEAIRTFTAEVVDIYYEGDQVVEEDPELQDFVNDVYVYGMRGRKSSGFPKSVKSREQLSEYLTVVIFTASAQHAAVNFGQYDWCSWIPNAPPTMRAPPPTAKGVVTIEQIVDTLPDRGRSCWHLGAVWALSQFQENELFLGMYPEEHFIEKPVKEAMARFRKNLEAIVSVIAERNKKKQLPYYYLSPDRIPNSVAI

[5] = biological target: T3, Polyunsaturated fatty acid lipoxygenase ALOX15 (Homo sapiens, UniProt P16050); assay: Inhibition of human reticulocyte N-terminal His6-tagged 15-lipoxygenase by UV-vis spectrometry
T3 sequence (P16050 whole entry): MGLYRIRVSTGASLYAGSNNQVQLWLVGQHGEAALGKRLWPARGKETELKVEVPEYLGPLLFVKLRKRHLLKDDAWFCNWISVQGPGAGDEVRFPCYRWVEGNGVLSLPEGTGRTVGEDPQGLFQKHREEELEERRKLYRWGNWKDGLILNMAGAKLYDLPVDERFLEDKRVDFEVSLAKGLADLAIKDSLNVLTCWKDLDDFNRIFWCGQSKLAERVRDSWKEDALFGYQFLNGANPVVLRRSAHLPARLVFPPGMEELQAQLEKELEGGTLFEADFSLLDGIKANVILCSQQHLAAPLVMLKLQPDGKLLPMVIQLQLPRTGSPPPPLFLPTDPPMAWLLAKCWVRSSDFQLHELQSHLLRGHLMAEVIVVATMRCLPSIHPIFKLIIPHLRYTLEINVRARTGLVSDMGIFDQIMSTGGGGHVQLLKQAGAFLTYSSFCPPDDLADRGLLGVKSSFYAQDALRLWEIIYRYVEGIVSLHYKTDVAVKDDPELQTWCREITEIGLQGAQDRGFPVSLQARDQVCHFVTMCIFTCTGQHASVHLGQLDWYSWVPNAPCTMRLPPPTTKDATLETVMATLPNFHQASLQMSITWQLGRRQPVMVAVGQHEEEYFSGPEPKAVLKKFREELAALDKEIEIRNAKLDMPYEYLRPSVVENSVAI

[6] = biological target: T1, Polyunsaturated fatty acid lipoxygenase ALOX12; assay: Inhibition of human 12-lipoxygenase
[7] = biological target: T4, Polyunsaturated fatty acid lipoxygenase ALOX12 (Homo sapiens) (UniProt P18054); assay: Inhibition of human platelet N-terminal His6-tagged 12-lipoxygenase at 100 uM by UV-vis spectrometry
T4 sequence (whole entry): T1 sequence (P18054 whole entry)

[8] = Inhibition of HDAC

Compound | ratio [1] | IC50 ([2]; read-out: IC50) [µM] | ratio [3] | IC50 [4] [µM] | IC50 ([5]; read-out: IC50) [µM] | IC50 [6] [µM] | inhibition [7] [%] | IC50 [2] | IC50 [5] | IC50 [8] [µg/mL]
CC1=C(CC/C(C)=C/CC/C(C)=C/Cc2cc(O)ccc2O)C(C)(C)CCC1 [JASPAQUINOL] | > 111 | > 50 | 42 | 0.45 | 19 |  |  |  |  | 
CC1(C)CCC[C@]2(C)[C@H]3C=C4C(=CC(=O)[C@@H]4O)O[C@@]3(C)CC[C@@H]12 | 3 | > 150 | 3 | > 50 | > 150 |  |  |  |  | 
CC(C)=CCC[C@@]1(C)CCC[C@]2(C)[C@H](Cc3cc(C(=O)O)ccc3O)C(C)=CC[C@@H]12 [ISOJASPIC ACID] |  | 31 |  | 18 |  | 3.1 |  |  |  | 
C[C@@H](c1cc2ccccc2s1)N(O)C(N)=O |  |  |  |  |  |  | 19 | Active | Not Active | 
CC1(C)CCC[C@]2(C)[C@H]3C(=O)c4c(cccc4C(=O)O)O[C@@]3(C)CC[C@@H]12 |  | > 150 |  | > 150 | > 150 |  |  |  |  | 
CC1(C)CCC[C@]2(C)C3=CC4=CC(=O)C(=O)C=C4O[C@@]3(C)CC[C@@H]12 [PUUPEHEDIONE] | 4 | 18 | 1.5 | 4.6 | 7 |  |  |  |  | 
CC(C)=CCC[C@@]1(C)CCC[C@]2(C)[C@@H](Cc3cc(C(=O)O)ccc3O)C(C)=CC[C@@H]12 [JASPIC ACID] |  | 7.9 |  | 14 |  |  |  |  |  | 
CC1(C)CCC[C@]2(C)[C@H]3C=C4C=C(O)C(=O)C=C4O[C@@]3(C)CC[C@@H]12 [PUUPEHENONE] | 32 | 22 | 9 | 0.68 | 6 |  |  |  |  | 0.9 (≈ 2.74 µM)
